Calls of active or inactive are those of the source. No cut-off for these calls is given here.
Tests used:
THP-1 = assay: Cytotoxicity against human acute monocytic leukemia cell line THP1 assessed as inhibition of cell viability measured after 24 hrs by MTT assay; format: functional, cell-based; conditions: THP-1, 24 h
How it was run: (§1)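 Exponentially growing cells exposed to compound, then allowed to proliferate for two to three population doubling times; surviving cells quantified by MTT reduction by mitochondrial dehydrogenase to formazan, dissolved in DMSO and read at 570 nm.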

A549 [1] = assay: Cytotoxicity against human lung adenocarcinoma cell line A549 assessed as inhibition of cell viability measured after 24 hrs by MTT assay; format: functional, cell-based; conditions: A549, 24 h; how it was run: as §1
MCF7 [2] = assay: Cytotoxicity against human breast cancer cell line MCF7 assessed as inhibition of cell viability […] by MTT assay; format: functional, cell-based
COLO 205 [3] = assay: Cytotoxicity against human colon cancer line COLO205 assessed as inhibition of cell viability measured after 24 hrs by MTT assay; format: functional, cell-based; conditions: COLO 205, 24 h; how it was run: as §1
A549 [4] = assay: Cytotoxicity against human […] assessed as cell death measured at 10 ug/mL after 24 hrs by MTT assay; format: functional
How it was run: (§2)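 Cells in exponential growth exposed to compound, then left to proliferate for two to three population doubling times so viable, proliferating cells are told apart from non-proliferating ones. Surviving cells estimated by MTT reduction to formazan by mitochondrial dehydrogenase; formazan dissolved in DMSO and read at 570 nm.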

A549 [5] = assay: Cytotoxicity against human […] assessed as cell death measured at 7 ug/mL after 24 hrs by MTT assay; format: functional; how it was run: as §2
A549 [6] = assay: Cytotoxicity against human […] assessed as cell death measured at 5 ug/mL after 24 hrs by MTT assay; format: functional; how it was run: as §2
A549 [7] = assay: Cytotoxicity against human […] assessed as cell death measured at 2 ug/mL after 24 hrs by MTT assay; format: functional; how it was run: as §2
A549 [8] = assay: Cytotoxicity against human […] assessed as cell death measured at 1 ug/mL after 24 hrs by MTT assay; format: functional; how it was run: as §2
MCF7 [9] = assay: Cytotoxicity against human colon cancer line MCF7 assessed as cell death measured at 10 ug/mL after 24 hrs by MTT assay; format: functional; how it was run: as §2
MCF7 [10] = assay: Cytotoxicity against human colon cancer line MCF7 assessed as cell death measured at 7 ug/mL after 24 hrs by MTT assay; format: functional; how it was run: as §2
MCF7 [11] = assay: Cytotoxicity against human colon cancer line MCF7 assessed as cell death measured at 5 ug/mL after 24 hrs by MTT assay; format: functional; how it was run: as §2
MCF7 [12] = assay: Cytotoxicity against human colon cancer line MCF7 assessed as cell death measured at 2 ug/mL after 24 hrs by MTT assay; format: functional; how it was run: as §2
MCF7 [13] = assay: Cytotoxicity against human colon cancer line MCF7 assessed as cell death measured at 1 ug/mL after 24 hrs by MTT assay; format: functional; how it was run: as §2
COLO 205 [14] = assay: Cytotoxicity against human colon cancer line COLO205 assessed as cell death measured at 10 ug/mL after 24 hrs by MTT assay; format: functional; how it was run: as §2
COLO 205 [15] = assay: Cytotoxicity against human colon cancer line COLO205 assessed as cell death measured at 7 ug/mL after 24 hrs by MTT assay; format: functional; how it was run: as §2
COLO 205 [16] = assay: Cytotoxicity against human colon cancer line COLO205 assessed as cell death measured at 5 ug/mL after 24 hrs by MTT assay; format: functional; how it was run: as §2
COLO 205 [17] = assay: Cytotoxicity against human colon cancer line COLO205 assessed as cell death measured at 2 ug/mL after 24 hrs by MTT assay; format: functional; how it was run: as §2
COLO 205 [18] = assay: Cytotoxicity against human colon cancer line COLO205 assessed as cell death measured at 1 ug/mL after 24 hrs by MTT assay; format: functional; how it was run: as §2
MCF7 [19] = assay: Cytotoxicity against human breast cancer cell line MCF7 assessed as cell survival measured after 24 hrs by MTT assay relative to control; format: functional; how it was run: as §2
MCF7 [20] = assay: Induction of apoptosis in human MCF7 cells assessed as DNA laddering at IC50 concentration measured after 24 hrs by DNA laddering assay relative to control; format: functional, cell-based
How it was run: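 DNA from treated and untreated cells run on a gel and examined for fragmentation (laddering).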

MCF7 [21] = assay: Induction of apoptosis in human MCF7 cells assessed as double-strand DNA break at IC50 concentration measured after 24 hrs by comet assay relative to control; format: functional, cell-based
How it was run: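 Treated cells embedded in low melting agarose on a microscope slide, lysed at alkaline pH, electrophoresed at high pH, then examined for comet tails as a sign of double-strand DNA breaks, with untreated cells as control.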

B16-F10 = assay: Cytotoxicity against mouse melanoma cell line B16F10 assessed as inhibition of cell viability measured after 24 hrs by MTT assay; format: functional, cell-based; conditions: B16-F10, 24 h; how it was run: as §1
HepG2 = assay: Cytotoxicity against human liver hepatocellular carcinoma cell line HepG2 assessed as inhibition of cell viability measured after 24 hrs by MTT assay; format: functional, cell-based; conditions: HepG2, 24 h; how it was run: as §1

## COc1ccc(Cc2nc(-c3cc(Br)c(O)c(Br)c3)cnc2Cl)cc1Br
THP-1
  IC50: 108 µM
A549 [1]
  IC50: 41.2 µM

## COc1ccc(Cc2nc(-c3cc(Br)c(OCCCN(C)C)c(Br)c3)cnc2Cl)cc1Br
THP-1
  IC50: 87.3 µM
A549 [1]
  IC50: 14.4 µM

## COc1ccc(Cc2nc(-c3cc(Br)c(O)c(Br)c3)c[nH]c2=O)cc1Br
THP-1
  IC50: 125 µM
A549 [1]
  IC50: 52 µM

## CNCCCOc1c(Br)cc(-c2cnc(Cl)c(Cc3ccc(OC)c(Br)c3)n2)cc1Br
THP-1
  IC50: 133 µM
A549 [1]
  IC50: 25.3 µM

## COc1cc([C@@H]2c3cc4c(cc3[C@@H](O[C@@H]3O[C@@H]5CO[C@@H](C)O[C@H]5[C@H](O)[C@H]3O)[C@H]3COC(=O)[C@H]23)OCO4)cc(OC)c1O [ETOPOSIDE]
MCF7 [2]
  IC50: 16.3 µM
COLO 205 [3]
  IC50: 5.3 µM
A549 [4]
  Activity: 100%
A549 [5]
  Activity: 100%
A549 [6]
  Activity: 100%
A549 [7]
  Activity: 93.4%
A549 [8]
  Activity: 47.9%
MCF7 [9]
  Activity: 51%
MCF7 [10]
  Activity: 33.7%
MCF7 [11]
  Activity: 23.9%
MCF7 [12]
  Activity: 8.9%
MCF7 [13]
  Activity: 4.3%
COLO 205 [14]
  Activity: 100%
COLO 205 [15]
  Activity: 100%
COLO 205 [16]
  Activity: 78.7%
COLO 205 [17]
  Activity: 39.2%
COLO 205 [18]
  Activity: 17.8%

## COc1ccc(Cc2nc(-c3cc(Br)c(OCCCN(C)C)c(Br)c3)c[nH]c2=O)cc1Br [Ma'edamine A]
THP-1
  IC50: 46.2 µM
MCF7 [2]
  IC50: 6.9 µM
COLO 205 [3]
  IC50: 7.9 µM
MCF7 [19]
  Survival: 47.7%
MCF7 [20]
  Activity: Active
MCF7 [21]
  Activity: Active
B16-F10
  IC50: 16.7 µM
HepG2
  IC50: 29.6 µM
A549 [1]
  IC50: 12.2 µM

## CNCCCOc1c(Br)cc(-c2c[nH]c(=O)c(Cc3ccc(OC)c(Br)c3)n2)cc1Br [Ma'edamine B]
THP-1
  IC50: 90.7 µM
MCF7 [2]
  IC50: 10.9 µM
COLO 205 [3]
  IC50: 10.3 µM
MCF7 [19]
  Survival: 49.256%
MCF7 [20]
  Activity: Active
MCF7 [21]
  Activity: Active
B16-F10
  IC50: 53.3 µM
HepG2
  IC50: 42.8 µM
A549 [1]
  IC50: 15.4 µM

— ChEMBL document CHEMBL2311380, “The first total synthesis and biological evaluation of marine natural products ma'edamines A and B” (Bioorg Med Chem Lett, 2013)
